# Shown are actives, neighbours in structure and some others; about 5.9% of the full set was active somewhere.
# IDH1 mut inh – blocks human IDH1 R132H reductase activity; diaphorase/resazurin fluorescence, 60 min; actives 0.18% (n = 70,000); inhibition, % at 10 µM; in the data active = inhibition above about 34%; inconclusive = no clear call, values can overlap the other calls; inactive = below about 11%;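 note: 0% = DMSO and 100% = no enzyme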
# Target sequence (O75874 whole entry R132H): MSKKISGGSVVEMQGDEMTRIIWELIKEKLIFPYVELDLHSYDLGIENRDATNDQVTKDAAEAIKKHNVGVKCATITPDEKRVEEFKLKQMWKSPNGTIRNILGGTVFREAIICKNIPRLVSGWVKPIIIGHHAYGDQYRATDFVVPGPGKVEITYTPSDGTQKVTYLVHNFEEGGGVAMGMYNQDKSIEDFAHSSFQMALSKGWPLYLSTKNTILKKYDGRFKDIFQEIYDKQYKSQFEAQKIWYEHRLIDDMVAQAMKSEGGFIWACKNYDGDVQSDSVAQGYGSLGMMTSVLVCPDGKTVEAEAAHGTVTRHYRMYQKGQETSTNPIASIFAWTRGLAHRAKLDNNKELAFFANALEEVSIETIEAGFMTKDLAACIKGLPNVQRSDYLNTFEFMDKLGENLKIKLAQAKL
# T cruzi growth-1 – inhibitors of T. cruzi proliferation; T. cruzi beta-gal in NIH3T3, GalScreen luminescence, 90 h; inhibition, % at 8.34 µM; actives 5.9% (n = 77,000); AID 624255;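 active = mean inhibition above about 93%, with at least 55% of replicates each passing it, limit read from the data, passing the limit was not always enough; inconclusive = only one of those two conditions holds; inactive = neither condition holds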
# Pf Dd2 inh – P. falciparum Dd2 growth inhibition; SYBR Green, 72 h; hits give low values; activity change, % at 10 µM; actives 2.3% (n = 94,000); in the data active = activity change below about -80%; inconclusive = no clear call, values can overlap the other calls
# KDM4C inh – KDM4C (human) demethylase inhibition. Q9H3R0. GST-KDM4C 2-372, H3K9me3 peptide, LANCE TR-FRET. inhibition, % at 12.5 µM. actives 0.15% (n = 96,000);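 active = mean replicate inhibition above about 25%, with at least 55% of replicates also reaching it, limit read from the data, passing the limit was not always enough; inconclusive = only one of those two conditions met; inactive = neither condition met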
# Target sequence (Q9H3R0 2-372 limits assumed): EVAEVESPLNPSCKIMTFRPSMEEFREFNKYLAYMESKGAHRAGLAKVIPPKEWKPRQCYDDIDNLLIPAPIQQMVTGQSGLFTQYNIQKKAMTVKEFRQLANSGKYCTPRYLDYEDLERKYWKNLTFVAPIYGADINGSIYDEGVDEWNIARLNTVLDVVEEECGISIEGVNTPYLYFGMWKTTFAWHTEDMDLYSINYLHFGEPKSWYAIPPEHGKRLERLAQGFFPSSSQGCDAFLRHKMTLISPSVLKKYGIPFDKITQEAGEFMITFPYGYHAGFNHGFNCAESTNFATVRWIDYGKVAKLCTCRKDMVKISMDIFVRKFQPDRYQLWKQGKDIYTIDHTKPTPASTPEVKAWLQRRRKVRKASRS
#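 Material: GST-tagged GASC-1 (JMJD2C) catalytic fragment, aa 2-372. Input: enzyme final amount 10 nM. Medium: HEPES buffer, pH 7.5, plus ascorbate. Reagent: H3K9me3 peptide substrate, Fe(II), 2-oxoglutarate. Doses: single dose. Times: reaction 30 min RT, detection step 1 h RT. Measured by: LANCE TR-FRET. Evaluation: Fall in 671/618 emission ratio as inhibition.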
# T cruzi growth-2 – blocks T. cruzi growth in NIH3T3 host cells; shares compounds with T cruzi growth-1; T. cruzi beta-gal in NIH3T3, GalScreen luminescence, 90 h; inhibition, % at 8.35 µM; actives 72% (n = 5,600); AID 651739;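 active = mean replicate inhibition above about 95% and at least 55% of replicates individually reaching it, limit read from the data; inconclusive = only one of the two criteria is met; inactive = neither criterion is met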
# T cruzi growth-3 – Trypanosoma cruzi proliferation inhibition; shares compounds with T cruzi growth-1; T. cruzi beta-gal in NIH3T3, GalScreen luminescence, 90 h; inhibition, % at 2.09 µM; actives 21% (n = 5,600);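 active = mean inhibition above about 95%, with at least 55% of replicates also reaching it, limit read from the data; inconclusive = meets just one of the two conditions; inactive = meets neither condition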;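 note: plate controls were neutral control median for no effect and positive control median for full effect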
# NIH3T3 tox – cytotoxicity in mouse NIH/3T3 fibroblasts. cytotoxicity (signal decrease), % at 8.35 µM. shares compounds with T cruzi growth-1. NIH/3T3 viability, CellTiter-Glo ATP luminescence, 90 h. actives 14% (n = 5,600);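 active = mean signal decrease across replicates above about 35% based on untreated-well scatter, with enough replicates individually passing, limit read from the data; inconclusive = no rule stated though some were filed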;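 note: 0% = median of neutral control wells and 100% = median of positive control wells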
# 3T3 cytotox 2 – kills mouse NIH/3T3 fibroblasts; shares compounds with T cruzi growth-1; NIH/3T3 viability, CellTiter-Glo ATP luminescence, 90 h; inhibition, % at 24.9 µM; actives 56% (n = 5,600); AID 651744;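 active = mean loss of cell viability signal at or above a set limit, and enough replicates individually reaching it; inconclusive = meets only the mean limit or only the replicate share; inactive = meets neither condition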;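 note: 0% = median of neutral control wells and 100% = median of positive control wells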
# Active calls of the source: *; ? = inconclusive; . = not tested or not shown; ! = not confirmed by another sample.
SMILES,IDH1 mut inh,T cruzi growth-1,Pf Dd2 inh,KDM4C inh,T cruzi growth-2,T cruzi growth-3,NIH3T3 tox,3T3 cytotox 2
CCn1c(SCc2cccc(OC)c2)nnc1-c1cccnc1,0.0,.,.,.,.,.,.,.
COc1cccc(-c2ccc3c(c2)[C@@H]2[C@@H](CCN2S(=O)(=O)c2ccccc2F)[C@@H](CO)N3)c1,.,?,10.6,-0.4,97.8*,105.2*,27.9,100.9*
O=C(N/N=C/c1ccc2c(c1)OCCO2)c1ccccn1,-0.2,.,.,.,.,.,.,.
CCc1csc(N2[C@H](CO)[C@@H](c3ccc(-c4cccc(F)c4)cc3)[C@@H]2C#N)n1,.,85.5,-0.3,-1.9,.,.,.,.
C[C@H]1CN([C@@H](C)CO)C(=O)c2cccc(NC(=O)Nc3ccccc3)c2O[C@H]1CN(C)C(=O)Nc1ccc2c(c1)OCO2,3.8,20.6,-16.9,0.7,.,.,.,.
COc1ccccc1-c1ccc([C@@H]2[C@H](C#N)N(C(=O)C3CCC3)[C@H]2CO)cc1,.,14.9,11.8,0.8,.,.,.,.
C[C@H](CO)N1C[C@H](C)[C@H](CN(C)C)Oc2cc(-c3ccccc3F)ccc2S1(=O)=O,-2.0,?,-6.3,7.3,19.4,8.7,5.8,50.3*
C[C@@H]1CN([C@H](C)CO)C(=O)c2cc(/C=C/c3ccccc3)cnc2O[C@@H]1CN(C)S(=O)(=O)c1ccccc1,.,88.9,-36.5,-0.3,.,.,.,.
CS(=O)(=O)N(CC(=O)NC1CCCCC1)c1ccc(F)c(Cl)c1,0.4,.,.,.,.,.,.,.
COc1cccc(C(=O)Nc2ccc3c(c2)C(=O)N(C)C[C@H](OC)[C@@H](C)CN(CCc2ccccc2)[C@H](C)CO3)c1,-0.3,84.2,-49.1,-0.2,.,.,.,.
COc1ccc(C#Cc2ccc3c(c2)[C@@H]2[C@@H](CCN2C(=O)c2ccccc2F)[C@@H](CO)N3)cc1,.,106.0*,-35.0,-3.2,102.2*,69.8,19.9,16.9
COc1ccc(NC(=O)Nc2ccc3c(c2)C(=O)N([C@H](C)CO)C[C@@H](C)[C@H](CN(C)C(=O)NC2CCCCC2)OCCCC[C@@H](C)O3)cc1,.,99.7*,-54.2,0.5,106.9*,68.0,-24.0,-27.8
OC[C@H]1[C@H](c2ccc(C#Cc3ccccc3)cc2)[C@H]2CN(Cc3cncnc3)CCCCN21,.,104.2*,-10.8,-0.2,107.5*,70.7,31.9,103.3*
Cc1ccc(O)c(NC(=O)CCN2C(=O)c3ccccc3C2=O)c1,-0.4,.,.,.,.,.,.,.
COCC(=O)N1[C@H](C#N)[C@@H](c2ccc(C#Cc3ccccc3F)cc2)[C@H]1CO,1.0,101.5*,-11.1,-0.4,98.1*,34.2,-0.9,1.6
O=S(=O)(c1ccccc1)N1CCCCN2[C@H](C1)[C@H](c1ccc(C#CC3CCCC3)cc1)[C@@H]2CO,.,92.9,-0.7,11.1,.,.,.,.
COc1ccccc1-c1ccc([C@@H]2[C@@H](C#N)N(C(=O)NC3CCCCC3)[C@@H]2CO)cc1,.,94.6,-35.1,-2.6,.,.,.,.
C[C@@H]1CCCCO[C@@H](CN(C)C(=O)Nc2cccc3ccccc23)[C@H](C)CN([C@H](C)CO)C(=O)c2cc(NC(=O)Cc3ccccc3)ccc2O1,0.9,98.2*,-86.6*,-3.1,101.9*,108.5*,-28.4,0.9
Nc1nnc(SCC(=O)Nc2ccc(Br)cc2Cl)n1-c1ccccc1,1.1,.,.,.,.,.,.,.
COc1ccc(Cl)cc1NC(=O)CSc1nnc(-c2cccc(C)c2)n1C,-0.2,.,.,.,.,.,.,.
CC(C)NC(=O)N(C)C[C@H]1Oc2c(NC(=O)C3CC3)cccc2C(=O)N([C@H](C)CO)C[C@H]1C,1.2,96.6*,-1.0,-0.6,59.1,-9.7,-3.4,-20.9
CNC(=O)C[C@H]1CC[C@@H]2[C@@H](COc3ccc(NC(=O)c4ccc5c(c4)OCO5)cc3C(=O)N2C)O1,.,107.6*,-0.2,-0.3,-32.4,-7.7,-14.5,-5.3
O=S(=O)(c1cccs1)N1CCCCN2[C@H](CO)[C@H](c3ccc(Br)cc3)[C@@H]2C1,.,114.4*,4.5,-1.5,100.2*,-21.8,8.9,30.3*
CCn1c(SCC(=O)Nc2ccccc2F)nnc1-c1ccc(Br)cc1,1.0,.,.,.,.,.,.,.
COc1ccc(S(=O)(=O)Nc2ccc3c(c2)C(=O)N([C@@H](C)CO)C[C@@H](C)[C@H](CN(C)S(=O)(=O)c2ccc(F)cc2)OCCCC[C@H](C)O3)cc1,.,100.4*,-27.6,.,103.4*,38.8,30.1,4.8
SMILES,IDH1 mut inh,T cruzi growth-1,Pf Dd2 inh,KDM4C inh,T cruzi growth-2,T cruzi growth-3,NIH3T3 tox,3T3 cytotox 2
C[C@@H]1CN([C@H](C)CO)C(=O)c2cc(NC(=O)Nc3cccc4ccccc34)ccc2O[C@@H](C)CCCCO[C@H]1CN(C)Cc1ccncc1,.,99.7*,-36.6,-1.2,107.2*,54.9,36.3*,46.9*
COc1ccc(-c2ccc([C@H]3[C@@H](CO)N(C(=O)CN(C)C)[C@H]3C#N)cc2)cc1,-0.1,105.1*,-0.3,-0.3,108.5*,21.7,19.6,?
CCOC(=O)c1c(NC(=O)COc2ccccc2Br)sc(C)c1C,0.2,.,.,.,.,.,.,.
COc1ccccc1-c1ccc([C@H]2[C@@H](CO)N3CCCCN(C(=O)NC4CCCC4)C[C@@H]23)cc1,.,100.3*,25.3,0.1,109.1*,80.6,-11.5,34.1*
C[C@@H]1CN([C@@H](C)CO)C(=O)c2cc(NC(=O)Nc3ccc(F)cc3)ccc2O[C@@H](C)CCCCO[C@H]1CN(C)S(=O)(=O)c1ccccc1,.,105.9*,-73.0,-0.5,111.5*,-48.9,13.7,5.0
CCCC#Cc1ccc2c(c1)O[C@@H](CN(C)C(=O)c1ccncc1)[C@H](C)CN([C@@H](C)CO)S2(=O)=O,0.2,87.2,23.2,1.3,.,.,.,.
O=C(CCCCCC(=O)N/N=C/c1ccc(Br)s1)NO,0.5,.,.,.,.,.,.,.
C[C@H](CO)N1C[C@H](C)[C@@H](CN(C)C(=O)Nc2ccccc2)OCCCC[C@H](C)Oc2ccc(NS(=O)(=O)c3ccc(Cl)cc3)cc2C1=O,.,89.5,-63.1,-1.4,.,.,.,.
O=C(C[C@H]1CC[C@H](NC(=O)Nc2ccc(C(F)(F)F)cc2)[C@@H](CO)O1)NCc1cc(F)cc(F)c1,-0.3,103.3*,-38.5,-1.8,76.8,-24.1,-7.0,9.7

# Compound activity as filed in PubChem.
